From ChEMBL document CHEMBL3352023, “C-terminal residue optimization and fragment merging: discovery of a potent Peptide-hybrid inhibitor of dengue protease” (ACS Med Chem Lett, 2014)
pIC50: −log10 of the molar value.

What was measured:
[1] = target: Genome polyprotein (West Nile virus) (UniProt P06935); assay: Inhibition of West Nile virus […] NS2B-NS3 protease at 50 uM by homogeneous fluorimetric assay
How it was run: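 WNV NS2B-NS3 protease percent inhibition, homogeneous fluorimetric assay: enzyme 150 nM, inhibitor 50 μM, substrate 50 μM (Km = 212 μM); triplicate, SD below 10%.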

[2] = target: Genome polyprotein (dengue virus type 2) (UniProt P12823); assay: Competitive inhibition of Dengue virus serotype 2 NS2B-NS3 protease by aprotinin competition fluorescence assay
How it was run: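 Active-site binding checked by aprotinin competition: fluorescence decrease followed with increasing inhibitor concentration, then aprotinin added to test recovery of fluorescence.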

Genome polyprotein = Genome polyprotein (dengue virus type 2, UniProt P12823); assay: Inhibition of Dengue virus serotype 2 NS2B-NS3 protease by homogeneous fluorimetric assay
[3] = target: Genome polyprotein (dengue virus type 2) (UniProt P12823); assay: Inhibition of Dengue virus serotype 2 NS2B-NS3 protease at 50 uM by homogeneous fluorimetric assay
[4] = target: Prothrombin (Homo sapiens) (UniProt P00734); assay: Inhibition of thrombin (unknown origin) at 25 uM by homogeneous fluorimetric assay

Sequence of Genome polyprotein (West Nile virus) (P06935 whole entry): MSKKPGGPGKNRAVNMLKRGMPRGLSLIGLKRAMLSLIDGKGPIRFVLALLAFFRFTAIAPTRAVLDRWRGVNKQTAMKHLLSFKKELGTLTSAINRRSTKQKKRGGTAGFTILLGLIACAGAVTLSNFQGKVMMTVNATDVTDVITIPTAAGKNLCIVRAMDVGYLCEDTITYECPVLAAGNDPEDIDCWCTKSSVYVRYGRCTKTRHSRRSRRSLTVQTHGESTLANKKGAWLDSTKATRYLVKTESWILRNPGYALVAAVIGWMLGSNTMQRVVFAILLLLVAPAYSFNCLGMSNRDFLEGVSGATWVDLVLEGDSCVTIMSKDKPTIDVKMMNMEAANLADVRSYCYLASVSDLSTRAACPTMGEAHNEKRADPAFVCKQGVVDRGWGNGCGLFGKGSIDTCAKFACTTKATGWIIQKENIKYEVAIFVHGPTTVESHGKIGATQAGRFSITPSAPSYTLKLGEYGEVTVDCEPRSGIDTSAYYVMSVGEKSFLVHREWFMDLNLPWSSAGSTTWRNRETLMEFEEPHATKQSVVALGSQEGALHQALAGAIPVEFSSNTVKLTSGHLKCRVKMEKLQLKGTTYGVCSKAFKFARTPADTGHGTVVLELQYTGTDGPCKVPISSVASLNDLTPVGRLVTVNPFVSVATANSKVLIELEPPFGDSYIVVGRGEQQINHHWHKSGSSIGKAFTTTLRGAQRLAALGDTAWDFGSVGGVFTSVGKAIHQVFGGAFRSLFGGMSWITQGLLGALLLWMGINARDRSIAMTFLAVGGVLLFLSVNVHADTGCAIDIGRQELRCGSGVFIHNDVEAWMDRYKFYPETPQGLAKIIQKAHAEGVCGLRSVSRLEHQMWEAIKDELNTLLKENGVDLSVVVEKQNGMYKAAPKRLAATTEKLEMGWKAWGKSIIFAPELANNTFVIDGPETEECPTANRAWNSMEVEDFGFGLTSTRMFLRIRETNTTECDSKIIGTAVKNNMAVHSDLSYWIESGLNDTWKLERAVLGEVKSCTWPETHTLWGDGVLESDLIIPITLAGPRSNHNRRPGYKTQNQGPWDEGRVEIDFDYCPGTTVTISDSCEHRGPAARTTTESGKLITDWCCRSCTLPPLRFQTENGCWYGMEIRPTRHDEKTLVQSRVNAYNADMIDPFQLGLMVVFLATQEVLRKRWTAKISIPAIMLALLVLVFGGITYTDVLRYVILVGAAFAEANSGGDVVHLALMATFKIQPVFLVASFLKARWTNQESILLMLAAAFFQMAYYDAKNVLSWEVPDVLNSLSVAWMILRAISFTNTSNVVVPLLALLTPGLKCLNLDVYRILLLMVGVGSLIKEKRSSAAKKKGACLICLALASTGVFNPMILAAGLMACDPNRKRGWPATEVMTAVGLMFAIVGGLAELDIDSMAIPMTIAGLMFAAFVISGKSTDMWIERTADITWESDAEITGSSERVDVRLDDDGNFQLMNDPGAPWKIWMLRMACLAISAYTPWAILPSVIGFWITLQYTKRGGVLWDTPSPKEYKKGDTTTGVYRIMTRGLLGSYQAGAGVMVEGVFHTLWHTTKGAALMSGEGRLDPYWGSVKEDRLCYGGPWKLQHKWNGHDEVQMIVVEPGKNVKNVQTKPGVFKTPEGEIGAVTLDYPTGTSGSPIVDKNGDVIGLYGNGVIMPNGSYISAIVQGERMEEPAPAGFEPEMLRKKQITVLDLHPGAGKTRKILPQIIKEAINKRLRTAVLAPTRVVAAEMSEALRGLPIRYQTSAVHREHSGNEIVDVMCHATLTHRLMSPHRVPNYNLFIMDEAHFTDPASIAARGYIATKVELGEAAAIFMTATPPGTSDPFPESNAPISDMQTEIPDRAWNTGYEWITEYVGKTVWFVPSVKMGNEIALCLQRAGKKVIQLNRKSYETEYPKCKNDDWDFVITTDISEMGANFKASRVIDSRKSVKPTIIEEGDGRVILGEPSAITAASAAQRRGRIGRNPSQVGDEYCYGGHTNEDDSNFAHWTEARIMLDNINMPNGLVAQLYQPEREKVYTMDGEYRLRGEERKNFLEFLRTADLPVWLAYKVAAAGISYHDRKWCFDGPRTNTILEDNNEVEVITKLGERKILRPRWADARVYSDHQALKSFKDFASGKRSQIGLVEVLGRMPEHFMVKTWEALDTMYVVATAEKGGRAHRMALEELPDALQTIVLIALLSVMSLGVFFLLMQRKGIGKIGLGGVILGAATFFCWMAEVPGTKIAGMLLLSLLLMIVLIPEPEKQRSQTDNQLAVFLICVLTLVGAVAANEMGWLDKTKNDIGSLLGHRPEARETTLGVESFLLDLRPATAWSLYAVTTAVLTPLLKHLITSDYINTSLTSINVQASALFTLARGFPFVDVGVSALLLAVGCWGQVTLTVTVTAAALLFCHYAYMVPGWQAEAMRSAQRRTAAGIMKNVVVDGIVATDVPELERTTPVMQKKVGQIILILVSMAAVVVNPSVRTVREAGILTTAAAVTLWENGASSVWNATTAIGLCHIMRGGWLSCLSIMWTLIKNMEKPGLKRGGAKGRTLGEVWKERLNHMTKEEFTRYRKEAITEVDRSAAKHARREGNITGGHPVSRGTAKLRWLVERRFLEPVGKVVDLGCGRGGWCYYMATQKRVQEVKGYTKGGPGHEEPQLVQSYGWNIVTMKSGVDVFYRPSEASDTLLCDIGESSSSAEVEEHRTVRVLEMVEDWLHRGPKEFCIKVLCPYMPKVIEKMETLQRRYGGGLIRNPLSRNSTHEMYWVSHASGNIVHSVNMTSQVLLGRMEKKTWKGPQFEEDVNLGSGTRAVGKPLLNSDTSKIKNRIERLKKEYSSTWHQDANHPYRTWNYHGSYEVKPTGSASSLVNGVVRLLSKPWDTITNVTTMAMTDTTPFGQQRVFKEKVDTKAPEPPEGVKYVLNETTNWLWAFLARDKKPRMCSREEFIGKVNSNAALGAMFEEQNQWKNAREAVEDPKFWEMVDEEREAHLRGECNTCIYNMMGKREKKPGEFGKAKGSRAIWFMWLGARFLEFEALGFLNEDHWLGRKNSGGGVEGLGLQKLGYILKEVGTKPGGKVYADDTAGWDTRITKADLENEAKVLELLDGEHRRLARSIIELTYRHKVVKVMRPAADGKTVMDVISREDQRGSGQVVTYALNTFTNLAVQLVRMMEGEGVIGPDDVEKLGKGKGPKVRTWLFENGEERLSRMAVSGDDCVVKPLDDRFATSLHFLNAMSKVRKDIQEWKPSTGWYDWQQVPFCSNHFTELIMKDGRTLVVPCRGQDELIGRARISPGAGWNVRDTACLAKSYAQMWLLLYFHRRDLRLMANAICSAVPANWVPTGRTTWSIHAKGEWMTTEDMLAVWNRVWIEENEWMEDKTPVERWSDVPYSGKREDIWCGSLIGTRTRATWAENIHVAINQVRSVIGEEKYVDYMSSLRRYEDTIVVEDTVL

inhibition [1]: 98.4%
inhibition [2]: Dose-dependent effect
pIC50 (Genome polyprotein): 6.22
inhibition [3]: 99.6%
inhibition [4]: 9.2%
Structure (SMILES): N=C(N)NCCC[C@H](NC(=O)c1ccc(/C=C2\SC(=O)N(C3CCCC3)C2=O)cc1)C(=O)N[C@@H](CCCCN)C(=O)N[C@H](C(N)=O)c1ccccc1
